Measurements reported in the RNAGym collection of RNA variant scans (doi:10.1126/science.aae0568).
This sample holds only a part of the variants without activity.

B1: tRNA (parent)
chain: GUUCCGUUGGCGUAAUGGUAACGCGUCUCCCUCCUAAGGAGAAGACUGCGGGUUCGAGUCCCGUACGGAACG

Variants of: B1
Test: yeast fitness relative to wild type (ratio to wild type); higher = fitter; tRNA-Arg(CCU), competitive growth, 37 C, YPD
Summary of the method: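 Genotype frequency changes were the basis for Darwinian fitness relative to wild type. The frequencies came from 100-nucleotide paired-end sequencing of gene amplicons from the start population and each end population of pooled yeast strains with tRNA-Arg(CCU) gene variants at the native locus. Competition ran in YPD at 37°C for 24 hours in six replicates, genotypes needed ≥ 100 starting reads, and estimates < 0.5 were set to 0.5.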

Variant | yeast fitness
GUUCCGGUGGCGUAAUGGUAACGCGUCUACCUCCUAAGGAGAAGACUGCGGGUUCGAGUCCCGUACGGGACG | ≤ 0.5
GUUCCGUUGGCGUGAUGGUAACGCGUCUCCCUCCUAAGGAGACGGCUGCAGGUUCGAGUCCCGUACGGAACG | ≤ 0.5
GUUCCGCUGGCGUAAUGGUUACGCGUCUCCCUCCUGAGGAGAAGACUGCGGGUUCGAGUCCUGUACGGAACG | ≤ 0.5
GUUCCGUGGGCGUAAUGGUAACGCGUCUCCCUCCUAAGGAGAAGACUGCGGGUUCGAGUCCCGUACGGAACG | 0.711
GUUACGUUGGCGUAAUGGUAGCGCGUUUCCCUCCUAAGGAGAAGACUGCGGGUUCGAGUCCCGUACGGAACG | 0.686
GUUCCAUUGGUGUAAUGGUAACGCGUAUCCCUCCUAAGGAGAAGACUGCGGGUUCGAGUCCCGUACGGAACG | 0.719
GUUCCGUUGGCGUAAUGGUGAAGCGUCUCCCUCCUACGGAGAAGACUGCGGGUUCGAGUCCCGUGCGGAACG | ≤ 0.5
GCUCCGUUGGCGUAAUGGUAACGCGUCUCCCUCCUAAGGAGCAGACUGCGGGUUCGAGUCCCGUACGGAACG | 0.914
GUUCCGUUGGCGUACUGGUAACGCGUCUCCCUCCUCAGGAGAAGACUACGGGUUCGAGUCCCGUACGGAACG | 0.516
GUUCCGUUGACGUAAUGGUAACGCGUCUCCCUCCUGAGGAGAAGACUCCGGGUUCGAGUCCCGUACGGAACG | 0.691
GUUCCGUUGGCGUAAUGGUAACGCGUCUCCCCCCUAAGGAGAAGACUGCGGGUUAGAGUCCCGUACGGAACG | 0.632
GUUCCGUUGGCGUAGUGGUAACGCGACUCCCUCCUAAGGAGAAGACUGCGGGUUCGAGUCCCGUACGGAACG | 1.04
GUUCCGUUGGCGUCAUGGUGACGCGUCUCCCUCCUGAGGAGAAGACUGCGGGUUUGAGUCCCGUACGCAACG | ≤ 0.5
GUUCCGUUCGCGUAACGGUAACGCGUCUCUCUCCUAAGGAGAAGACUGCGGGUUCGAGAGCCGUACGGAACG | ≤ 0.5
GAUCCGUUGGCGUAAUGGUAACCCGUUUCCGUCCUAAGGAGCAGACUGCGGGUUCGAGUCUCGUACGGAACG | ≤ 0.5
GUUCCGUUGGCGUAAUGGUAACGCGUAUCCCUCCUAAGGAGGACACUGCGGGUUCGAGUCCCGUAUGGAACG | ≤ 0.5
GUUCCCUUGGCGUAAAGGUAACCCGUCUCCCUCCUAAGGAGAAGACUGCGGGUUCGAGUUCCGUACGGAACG | 0.625
GUUCCGUUGGCGUAAUGGUAACGCGCCUCUCUCCUAAGGAGAAGACUGCGGGUUCGAGUCACGUACGGAACG | 0.571
GUUCCGUUGGCGUAAUGGUCGCGCGUCUCCCUCCUAAGGAGAAGACUGCGGGUUCGAGUCCCGUACGGCACG | 0.825

Variant | yeast fitness
GUUCCGUGGGCGUAAUGGUAAGGCGUCUCCCUCCUAAGGAGAAGACUACGGGUUCGAGUACCGCACGGCACG | 0.561
GUUCCGUUGGCGUAAUGGUAACGCGUCUCCCUCCUAAGGAGAAGGCUGCGGGUUAAAGUCCCGUACAGAACG | ≤ 0.5
GUUCCGUUGGCGUAAUGGUAACGUGUCUUCCUCCUAAGGAGAAGACUGCGGGUUCGAGUCCCGUACGGAACG | 0.859
GUUCCGUUGGCGUAAUGGUAAUGCGUCUCCCUCCUAAGGAGAAGACUGCGGGUUCGAGUCCCGUACGGUACG | 0.799
GUUUCGUUGGAGUAAUGGUAAUGCGUCUCCCUCCUAAGGAGUAGACUGCGGGUUCGAGUCCCGUACGGAACG | 0.577
GUUCCGUUGGCGUAAUGGUAACGCGUCUCCCCCCUAAGGAGAAGACUGCGGAUUCGACUCCCGUACGGAACG | ≤ 0.5
GUUCCGUUGGAGUAAUGGUAACGCGUGUCCCUCCUAAGGAGAAGACUGCGGGUUUGAGUCCCGUACGGAACG | ≤ 0.5
GUUCCGUUGGCGUAAUGGUCACGCGUCUCCCUCCUAAAGAGAAGACUGCGGGUUCGUGUCCCGUACGGAACG | ≤ 0.5
GUCCCGUUGGCGUAAUGGUAACGCGUCUCCCUCCUAAGGAGAAGAGUGCGGGUUCGAGUCCCGUACGGCACG | 0.625
GCACCGUUGGCGUAAUGGUAACGCGUCUCCGUCCAAAGGAGAAGACUGCGGGUUCGAGUCCCGUACGGAACG | ≤ 0.5
GUUGCGUGAGUGUAAUGGUAACGCGUCUCCCUCGUAAGGAGAAGACUGUGGGUUCGAGUCCCGUACGGAACG | ≤ 0.5
GUUCCGUUGGCGUAAUGGUAACGCGUCUCCGUGCUAAGGAGAAGACAGCGGGUUCGAGUCCCGUACGGAACG | 0.581
GUUCCGUUGGCGUAAUGGUAACGCGUAUCCCUCCUAAGGAGAAGACUGCGGGUUCGAGUGCCGCACGGAACG | 0.779
GUUCCGUAGGCGUAAUGGUAACGCCUCUCCCUCCUACGGAGAAGACUGCGGGUUCGAGUCCCGUCCGGAACG | ≤ 0.5
GUUCCGUUGGCGUAAUGGUAACGCGUCUCCCUCGUCAGGAGAAGACUGCGGGUUCGAGUCCCGUACGGACCG | ≤ 0.5
GUUCCGUUGGCGGAAUGGUAAUGCAUCUCCAUCCUAAGGAGAAGACUGCGGGUUCGAGUCCCGUACGGAACG | 0.601
GUUCCGUUGGCGUACUGGUAACGCGUCUCACUCCUAAGGAGAAGACUGCGGGUUCGGGUCCCGUACGGAACG | ≤ 0.5
GUUCCGUUGGCGAAAUGGUAACGCGUCUCCCUCCUAAGGAGUAGACUGCGGGUUCGAGUCCCGUAUGGAACG | 0.704
GUCCCAUUGGCGUAAUGGUAACCCGUCUCCCUCCUAAGGAGAAGACUGGGGGGUCGGGUCCCGUACGGAACG | ≤ 0.5
